This passage reports MIC and Activity results from ChEMBL document CHEMBL1255473, “Homozygous triplicate mutations in three 16S rRNA genes responsible for high-level aminoglycoside resistance in Nocardia farcinica clinical isolates from a Canada-wide bovine mastitis epizootic” (2010).

Values after ≈ are worked out from the molar mass of the structure shown. Active and inactive are the calls of the source. No cut-off for these calls is given here.

The test system of assay [1] is Nocardia farcinica. Description: Antimicrobial activity against amikacin-susceptible Nocardia farcinica IFM 10152 harboring 16s rRNA A1408G mutant after 5 days by broth microdilution method. It counts as functional. In outline: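 Broth microdilution in BHI medium across several aminoglycosides. Cells were held at 37°C and MIC was determined from OD600 on day 5 of incubation.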
A general note: Dilution methods test growth across graded concentrations, often in twofold steps.

Assay [2] has as its system Nocardia farcinica. Kind of assay: Antimicrobial activity against amikacin-susceptible Nocardia farcinica IFM 10152 after 3 days by broth microdilution method. It counts as functional. The procedure, abridged: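 Broth microdilution in BHI medium, final inoculum 10^4 CFU/ml. Host strain carried empty pNV19 vector. Cells incubated with serial aminoglycoside concentrations at 37°C for 3 days. MIC read from OD600.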

In assay [3] the test system is Nocardia farcinica. Kind of assay: Antimicrobial activity against amikacin-resistant Nocardia farcinica IFM 10580 after 3 days by broth microdilution method. Type of assay: functional. The procedure, abridged:
(§1)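 Broth microdilution in BHI medium with a range of aminoglycosides. Cells were incubated at 37°C, OD600 was measured, and the MIC was read on day 3 of incubation.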

Assay [4] deals with Nocardia farcinica. Description: Antimicrobial activity against amikacin-susceptible Nocardia farcinica IFM 10152 harboring 16s rRNA A1408G mutant after 3 days by broth microdilution method. It counts as functional. In outline:
as §1

Assay [5] concerns Nocardia farcinica. Description: Antimicrobial activity against amikacin-susceptible Nocardia farcinica IFM 10152-M2 expressing rrnA A1408G and rrnC A1408G mutant genes after 3 days by broth microdilution method. It counts as functional. The note with it: IFM 10152-M2, 72 h. In outline: as §1
Assay [6] concerns Nocardia farcinica. Kind of assay: Antimicrobial activity against amikacin-susceptible Nocardia farcinica isolate IFM 10152-M3 assessed as cell growth at 1024 ug/ml at <12 hrs. It counts as functional, organism-based.
Assay [7] concerns Nocardia farcinica. Kind of assay: Antimicrobial activity against amikacin-susceptible Nocardia farcinica isolate IFM 10152-M2 assessed as cell growth at 1024 ug/ml after 24 hrs.
The subject of assay [8] is Nocardia farcinica. Kind of assay: Antimicrobial activity against amikacin-susceptible Nocardia farcinica IFM 10152-M2 expressing wild type rrnB gene and plasmid encoded rrnA A1408G and rrnC A1408G mutant genes after 3 days by broth microdilution method. The settings on record: IFM 10152-M2, 72 h. It counts as functional. The procedure, abridged:
as §1

Assay [9] has as its system Nocardia farcinica. Kind of assay: Antimicrobial activity against amikacin-susceptible Nocardia farcinica IFM 10152-M3 expressing rrnA A1408G, rrnB A1408G and rrnC A1408G mutant genes after 3 days by broth microdilution method. Type of assay: functional. The note with it: IFM 10152-M3, 72 h. The procedure, abridged:
as §1

For assay [10], the system named is Nocardia farcinica. Description: Antimicrobial activity against amikacin-susceptible Nocardia farcinica isolate IFM 10152-M2 assessed as cell growth at 1024 ug/ml after 24 hrs. Type of assay: functional, organism-based.
Assay [11] relates to Nocardia farcinica. Description: Antimicrobial activity against amikacin-resistant Nocardia farcinica IFM 10580 assessed as cell growth at 1024 ug/ml at <12 hrs. Type of assay: functional, organism-based. The procedure, abridged:
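Cells were cultured in the presence of 1,024 μg/ml amikacin and growth was followed over time.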

`NC[C@@H]1O[C@H](O[C@H]2[C@@H](O)[C@H](O[C@@H]3[C@@H](O)[C@H](N)C[C@H](N)[C@H]3O[C@H]3O[C@H](CO)[C@@H](O)[C@H](O)[C@H]3N)O[C@@H]2CO)[C@H](N)[C@@H](O)[C@@H]1O` [PAROMOMYCIN]: the MIC – broadly, the least concentration at which growth counts as inhibited – is greater than 1020 µg/mL with Nocardia farcinica [1] (IFM 10152, 120 h); 8 µg/mL (≈ 13 µM) against Nocardia farcinica [2] (IFM 10152, 72 h); greater than 1020 µg/mL in the assay on Nocardia farcinica [3] (IFM 10580, 72 h); greater than 1020 µg/mL in the assay with Nocardia farcinica [4] (IFM 10152, 72 h).
With `NC[C@H]1O[C@H](O[C@H]2[C@H](O[C@@H]3O[C@H](CO)[C@@H](O)[C@H]3O)[C@@H](O)[C@H](N)C[C@@H]2N)[C@H](N)[C@@H](O)[C@@H]1O` [RIBOSTAMYCIN], the MIC against Nocardia farcinica [1] (IFM 10152, 120 h) was greater than 1020 µg/mL; against Nocardia farcinica [2] (IFM 10152, 72 h) it was 256 µg/mL (≈ 563 µM); with Nocardia farcinica [3] (IFM 10580, 72 h), greater than 1020 µg/mL; with Nocardia farcinica [4] (IFM 10152, 72 h), greater than 1020 µg/mL.
As for `NC[C@H]1O[C@H](O[C@H]2[C@H](O)[C@@H](O[C@H]3O[C@H](CO)[C@@H](O)[C@H](N)[C@H]3O)[C@H](N)C[C@@H]2N)[C@H](N)C[C@@H]1O` [TOBRAMYCIN], the MIC in the assay with Nocardia farcinica [1] (IFM 10152, 120 h) was greater than 1020 µg/mL; against Nocardia farcinica [2] (IFM 10152, 72 h), 32 µg/mL (≈ 68.4 µM); in the assay on Nocardia farcinica [3] (IFM 10580, 72 h) it was greater than 1020 µg/mL; against Nocardia farcinica [4] (IFM 10152, 72 h), 64 µg/mL (≈ 137 µM).
`CN[C@@H]1[C@@H](O)[C@@H](O[C@@H]2[C@@H](O)[C@H](O[C@H]3O[C@H](CN)[C@@H](O)[C@H](O)[C@H]3O)[C@@H](N)C[C@H]2NC(=O)[C@@H](O)CN)OC[C@]1(C)O` [ISEPAMICIN]: the MIC in the assay on Nocardia farcinica [1] (IFM 10152, 120 h) was 128 µg/mL (≈ 225 µM); in the assay with Nocardia farcinica [2] (IFM 10152, 72 h), less than 1 µg/mL; against Nocardia farcinica [3] (IFM 10580, 72 h), greater than 1020 µg/mL; in the assay with Nocardia farcinica [4] (IFM 10152, 72 h), 16 µg/mL (≈ 28.1 µM).
As for `NC[C@H]1O[C@H](O[C@H]2[C@H](O)[C@@H](O[C@H]3O[C@H](CO)[C@@H](O)[C@H](N)[C@H]3O)[C@H](N)C[C@@H]2N)[C@H](O)[C@@H](O)[C@@H]1O` [KANAMYCIN], the MIC is greater than 1020 µg/mL in the assay with Nocardia farcinica [1] (IFM 10152, 120 h); 256 µg/mL (≈ 528 µM) in the assay on Nocardia farcinica [2] (IFM 10152, 72 h); greater than 1020 µg/mL in the assay on Nocardia farcinica [3] (IFM 10580, 72 h); greater than 1020 µg/mL against Nocardia farcinica [4] (IFM 10152, 72 h).
For GENTAMICIN, the MIC with Nocardia farcinica [1] was greater than 1020 µg/mL; in the assay with Nocardia farcinica [2], 64 µg/mL; against Nocardia farcinica [3], greater than 1020 µg/mL; against Nocardia farcinica [4], 256 µg/mL.
Consider `CCN[C@@H]1C[C@H](N)[C@@H](O[C@H]2OC(CN)=CC[C@H]2N)[C@H](O)[C@H]1O[C@H]1OC[C@](C)(O)[C@H](NC)[C@H]1O` [NETILMICIN], for which the MIC is 32 µg/mL (≈ 67.3 µM) against Nocardia farcinica [1] (IFM 10152, 120 h); less than 1 µg/mL with Nocardia farcinica [2] (IFM 10152, 72 h); greater than 1020 µg/mL in the assay on Nocardia farcinica [3] (IFM 10580, 72 h); 4 µg/mL (≈ 8.41 µM) against Nocardia farcinica [4] (IFM 10152, 72 h).
For the molecule `NC[C@@H]1O[C@H](O[C@H]2[C@@H](O)[C@H](O[C@@H]3[C@@H](O)[C@H](N)C[C@H](N)[C@H]3O[C@H]3O[C@H](CN)[C@@H](O)[C@H](O)[C@H]3N)O[C@@H]2CO)[C@H](N)[C@@H](O)[C@@H]1O` [FRAMYCETIN], the MIC was greater than 1020 µg/mL against Nocardia farcinica [1] (IFM 10152, 120 h); 16 µg/mL (≈ 26 µM) against Nocardia farcinica [2] (IFM 10152, 72 h); greater than 1020 µg/mL in the assay with Nocardia farcinica [3] (IFM 10580, 72 h); greater than 1020 µg/mL with Nocardia farcinica [4] (IFM 10152, 72 h).
For `NCC[C@H](O)C(=O)N[C@@H]1C[C@H](N)[C@@H](O[C@H]2O[C@H](CN)CC[C@H]2N)[C@H](O)[C@H]1O[C@H]1O[C@H](CO)[C@@H](O)[C@H](N)[C@H]1O` [ARBEKACIN], the MIC was greater than 1020 µg/mL against Nocardia farcinica [1] (IFM 10152, 120 h); less than 1 µg/mL with Nocardia farcinica [2] (IFM 10152, 72 h); greater than 1020 µg/mL against Nocardia farcinica [3] (IFM 10580, 72 h); 2 µg/mL (≈ 3.62 µM) with Nocardia farcinica [4] (IFM 10152, 72 h).
Turning to `NCC[C@H](O)C(=O)N[C@@H]1C[C@H](N)[C@@H](O[C@H]2O[C@H](CN)[C@@H](O)[C@H](O)[C@H]2O)[C@H](O)[C@H]1O[C@H]1O[C@H](CO)[C@@H](O)[C@H](N)[C@H]1O` [AMIKACIN], the MIC against Nocardia farcinica [1] (IFM 10152, 120 h) was greater than 1020 µg/mL; against Nocardia farcinica [2] (IFM 10152, 72 h) it was less than 1 µg/mL; with Nocardia farcinica [5] it was less than 1 µg/mL; with Nocardia farcinica [8], greater than 1020 µg/mL; in the assay on Nocardia farcinica [9], greater than 1020 µg/mL; with Nocardia farcinica [3] (IFM 10580, 72 h), greater than 1020 µg/mL. This molecule yielded an MIC against Nocardia farcinica [4] (IFM 10152, 72 h) of 64 µg/mL (≈ 109 µM). For the same molecule, the result with Nocardia farcinica [6], in the assay with Nocardia farcinica [7], in the assay with Nocardia farcinica [10] and with Nocardia farcinica [11] was inactive.
Take `CN[C@H]1C[C@@H](N)[C@H](O)[C@@H](O[C@@H]2O[C@H](CO)[C@H](O)[C@H]3O[C@@]4(O[C@H]23)O[C@H]([C@H](N)CO)[C@H](O)[C@H](O)[C@H]4O)[C@@H]1O`: the minimum inhibitory concentration (MIC) against Nocardia farcinica [1] (IFM 10152, 120 h) is 32 µg/mL (≈ 60.7 µM); with Nocardia farcinica [2] (IFM 10152, 72 h), 32 µg/mL (≈ 60.7 µM); with Nocardia farcinica [3] (IFM 10580, 72 h), 32 µg/mL (≈ 60.7 µM); in the assay with Nocardia farcinica [4] (IFM 10152, 72 h), 32 µg/mL (≈ 60.7 µM).
As for `CN[C@@H]1[C@H](O[C@H]2[C@H](O[C@H]3[C@H](O)[C@@H](O)[C@H](N=C(N)N)[C@@H](O)[C@@H]3N=C(N)N)O[C@@H](C)[C@]2(O)C=O)O[C@@H](CO)[C@H](O)[C@H]1O` [STREPTOMYCIN], the MIC in the assay on Nocardia farcinica [1] (IFM 10152, 120 h) stood at 128 µg/mL (≈ 220 µM); against Nocardia farcinica [2] (IFM 10152, 72 h), 64 µg/mL (≈ 110 µM); in the assay with Nocardia farcinica [3] (IFM 10580, 72 h), 128 µg/mL (≈ 220 µM); in the assay with Nocardia farcinica [4] (IFM 10152, 72 h), 64 µg/mL (≈ 110 µM).
`CN[C@@H]1[C@@H](O[C@H]2O[C@H](CO)[C@@H](N)[C@H](O)[C@H]2O)OC2C[C@@H](N)[C@@H](O[C@H]3[C@H](O)[C@@H](O)[C@H](N)C[C@@H]3N)OC2[C@@H]1O` (some centres undefined) [APRAMYCIN]: the MIC is 256 µg/mL (≈ 474 µM) with Nocardia farcinica [1] (IFM 10152, 120 h); 32 µg/mL (≈ 59.3 µM) in the assay on Nocardia farcinica [2] (IFM 10152, 72 h); greater than 1020 µg/mL against Nocardia farcinica [3] (IFM 10580, 72 h); 64 µg/mL (≈ 119 µM) with Nocardia farcinica [4] (IFM 10152, 72 h).
